Results published in ChEMBL document CHEMBL1777776, “Identification of 2-mercaptohexanoic acids as dual inhibitors of 5-lipoxygenase and microsomal prostaglandin E₂ synthase-1” (Bioorg Med Chem, 2011).
Activity calls are given as the source filed them. The calls are words filed in the database; no cut-off is given here.

Experiments:
[1] = biological target: T1, Polyunsaturated fatty acid 5-lipoxygenase (Homo sapiens, UniProt P09917); test: Inhibition of human recombinant 5-lipoxygenase expressed in Escherichia coli BL21 assessed as enzyme product formation using arachidonic acid as substrate after 10 mins by RP-HPLC analysis
T1 sequence (P09917 whole entry): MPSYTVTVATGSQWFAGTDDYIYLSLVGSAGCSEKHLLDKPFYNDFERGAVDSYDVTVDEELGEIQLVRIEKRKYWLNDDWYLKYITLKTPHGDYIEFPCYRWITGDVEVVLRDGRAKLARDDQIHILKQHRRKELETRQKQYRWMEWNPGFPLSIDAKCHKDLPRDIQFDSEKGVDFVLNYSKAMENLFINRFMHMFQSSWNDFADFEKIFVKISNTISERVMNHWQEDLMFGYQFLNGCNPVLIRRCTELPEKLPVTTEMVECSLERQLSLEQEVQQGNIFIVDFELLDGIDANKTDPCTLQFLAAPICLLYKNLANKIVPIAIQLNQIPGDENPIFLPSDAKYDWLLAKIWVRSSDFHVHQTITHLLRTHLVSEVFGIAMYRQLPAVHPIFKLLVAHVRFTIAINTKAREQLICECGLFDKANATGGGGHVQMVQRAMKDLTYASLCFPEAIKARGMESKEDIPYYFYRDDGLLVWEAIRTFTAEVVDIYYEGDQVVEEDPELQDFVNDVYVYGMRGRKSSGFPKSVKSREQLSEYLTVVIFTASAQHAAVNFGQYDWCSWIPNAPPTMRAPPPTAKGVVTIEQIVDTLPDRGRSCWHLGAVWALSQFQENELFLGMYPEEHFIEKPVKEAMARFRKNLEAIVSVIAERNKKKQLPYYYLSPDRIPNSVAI
Summary of the method: (§1)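 Human 5-LO expressed in E. coli BL21 (pT3-5LO), affinity-purified and used at once. 0.5 µg enzyme in 1 ml PBS/EDTA with 1 mM ATP preincubated with compound 5–10 min at 4 °C, then warmed 30 s at 37 °C. Reaction started with 2 mM CaCl₂ and AA (routinely 20 µM), with or without 1 µM 13(S)-HpODE. Run 10 min at 37 °C, stopped with ice-cold methanol, products analysed by HPLC. Washout: 10-fold dilution (10 to 1 µM).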

[2] = biological target: T1, Polyunsaturated fatty acid 5-lipoxygenase; test: Inhibition of 5-lipoxygenase in A23187-stimulated human PMNL assessed as enzyme product formation preincubated 15 mins by RP-HPLC analysis in presence of exogenous arachidonic acid
Summary of the method: (§2)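 Freshly isolated human PMNL (5 × 10⁶/ml PGC buffer: PBS pH 7.4, 1 mg/ml glucose, 1 mM CaCl₂) preincubated with compound 15 min at 37 °C. Stimulated with 2.5 µM A23187 plus exogenous AA for 10 min at 37 °C. Stopped with methanol, PGB₁ added as internal standard, lipoxygenase products analysed by HPLC. Mean of n = 3–5.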

[3] = biological target: T2, Polyunsaturated fatty acid 5-lipoxygenase (Homo sapiens) (UniProt P09917); test: Inhibition of 5-lipoxygenase in LPS/fMLP-stimulated human PMNL assessed as enzyme product formation preincubated 15 mins by ELISA analysis; conditions: in the assay text read “10 mins” for “15 mins”
T2 sequence (whole entry): T1 sequence (P09917 whole entry)
Summary of the method: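 Human PMNL in PBS/glucose primed with 1 µg/ml LPS for 10 min at 37 °C, then 0.3 U/ml adenosine deaminase added. After another 10 min, cells given compound (0.3–10 µM) for 10 min, then stimulated with 1 µM fMLP. LTB₄ measured by ELISA.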

[4] = biological target: T2, Polyunsaturated fatty acid 5-lipoxygenase (Homo sapiens); test: Inhibition of human recombinant 5-lipoxygenase expressed in Escherichia coli BL21 assessed as enzyme product formation measured up to 30 uM in presence of 13(S)-HpODE; summary of the method: as §1
[5] = biological target: T3, Polyunsaturated fatty acid lipoxygenase ALOX15 (Homo sapiens) (UniProt P16050); test: Inhibition of 15-lipoxygenase in A23187-stimulated human PMNL assessed as reduction of 15(S)-H(P)ETE formation up to 10 uM preincubated 15 mins by RP-HPLC analysis in presence of exogenous arachidonic acid; summary of the method: as §2
T3 sequence (whole entry): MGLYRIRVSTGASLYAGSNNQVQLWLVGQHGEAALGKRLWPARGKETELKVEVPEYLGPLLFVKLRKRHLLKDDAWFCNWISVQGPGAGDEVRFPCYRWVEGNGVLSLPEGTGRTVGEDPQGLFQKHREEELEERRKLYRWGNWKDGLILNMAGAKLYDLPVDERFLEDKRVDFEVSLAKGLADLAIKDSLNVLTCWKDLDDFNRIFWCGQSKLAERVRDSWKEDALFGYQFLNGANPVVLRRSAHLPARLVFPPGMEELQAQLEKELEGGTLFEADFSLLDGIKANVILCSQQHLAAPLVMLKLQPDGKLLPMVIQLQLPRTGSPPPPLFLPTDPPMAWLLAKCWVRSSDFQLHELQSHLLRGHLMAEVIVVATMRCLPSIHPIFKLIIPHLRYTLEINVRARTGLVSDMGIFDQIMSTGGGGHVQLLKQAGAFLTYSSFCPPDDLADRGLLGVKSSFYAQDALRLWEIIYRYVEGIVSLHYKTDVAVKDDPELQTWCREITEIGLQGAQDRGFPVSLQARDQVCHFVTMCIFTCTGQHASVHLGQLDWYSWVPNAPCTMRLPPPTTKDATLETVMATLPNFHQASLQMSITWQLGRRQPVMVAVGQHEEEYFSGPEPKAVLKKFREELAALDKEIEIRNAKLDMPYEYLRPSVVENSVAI

With `CCCCC(Sc1ccc(OCCCOc2ccc(-c3ccccc3)cc2)cc1)C(=O)O` (stereo not given) the IC50 [1] was 3.5 µM, the IC50 [2] was 0.9 µM and the inhibition [3] was “Active”. For the same compound, the inhibition [4] was “Active” and the inhibition [5] was “inactive”.
